SMILES strings stand for the structures. ≈ marks a conversion by molar mass, not a printed value. Bounds are passed on as bounds.

One data set has as its system Liver. As to the kind of experiment: Intrinsic clearance in rat liver microsome S9 fraction as % compound remaining after incubation. Format: ADME, subcellular.
The target in data set [1] is T1, Intermediate conductance calcium-activated potassium channel protein 4 (Homo sapiens, UniProt O15554). Briefly: Inhibition of Gardos channel in human RBC assessed as inhibition of ionomycin-stimulated [86Rb] efflux.
T1 sequence (O15554 whole entry): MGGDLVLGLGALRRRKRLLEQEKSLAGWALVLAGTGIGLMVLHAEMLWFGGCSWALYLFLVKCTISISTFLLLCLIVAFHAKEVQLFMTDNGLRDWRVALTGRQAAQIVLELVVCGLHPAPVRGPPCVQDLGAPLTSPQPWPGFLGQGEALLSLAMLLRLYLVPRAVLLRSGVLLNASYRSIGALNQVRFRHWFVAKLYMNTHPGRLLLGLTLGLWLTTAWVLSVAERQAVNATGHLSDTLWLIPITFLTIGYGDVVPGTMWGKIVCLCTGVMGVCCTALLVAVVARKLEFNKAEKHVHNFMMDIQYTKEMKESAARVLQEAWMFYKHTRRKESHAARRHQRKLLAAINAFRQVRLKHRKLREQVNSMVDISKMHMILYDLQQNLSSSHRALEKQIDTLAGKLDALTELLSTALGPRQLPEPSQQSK
Data set [2] can be described thus: Solubility by shake-flask method. It counts as physicochemical. A digest of the protocol: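 Modified shake-flask method: about 1 mg compound shaken overnight in 1 mL PBS, pH 6.8. Supernatant analysed by LC/MS/MS; 2 measurements.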
A short description of data set [3]: Half life in Sprague-Dawley rat at 1 mg/kg, iv or 10 mg/kg, po. The following applies: in vivo. It counts as ADME, organism-based. A digest of the protocol: (§1)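 Male Sprague-Dawley rats (251–299 g), n = 3 per time point. Dosed 1 mg/Kg IV by tail vein in PEG-400/cremophor-EL, or 10 mg/Kg by oral gavage in 0.5% aqueous methylcellulose. Plasma sampled 0.08–24 h (IV) or 0.5–24 h (PO) and quantified by LC-MS, LLOQ 1 ng/mL. Noncompartmental analysis; Cmax and Tmax read from the data; AUC by linear-log trapezoidal rule.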

Data set [4] relates to Mus musculus. Briefly: Effect on gardos channel activity in SAD1 mouse model assessed by measuring [86Rb]/L of cells at 20 mg/kg, po bid after 7 days. Format: functional.
Data set [5] relates to Mus musculus. As to the kind of experiment: Effect on mean corpuscular hemoglobin concentration in SAD1 mouse model at 20 mg/kg, po bid after 14 days. It counts as functional. Summed up:
(§2)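 Transgenic SAD-1 mice of both sexes, 3–6 months, 25–30 g, given vehicle or compound by oral gavage twice daily. Blood parameters taken at baseline and at days 7 and 14 (20 mg/kg arm) or days 11 and 21 (10 mg/kg arm). Hematocrit measured by micro-Hct centrifugation; cells washed three times in PBS (330 mOsm) at 25 °C.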

The test system of data set [6] is Mus musculus. As to the kind of experiment: Effect on hematocrit levels in SAD1 mouse model at 20 mg/kg, po bid after 7 days. It counts as functional. Summed up:
as §2

Data set [7] concerns Mus musculus. Briefly: Effect on gardos channel activity in SAD1 mouse model assessed by measuring [86Rb]/L of cells at 20 mg/kg, po bid after 14 days. Format: functional.
A further data set has as its target CYP3A4 (Homo sapiens, UniProt P08684). As to the kind of experiment: Inhibition of CYP3A4 at 10 uM. Format: ADME.
Data set [8] is described as follows: Tmax in Sprague-Dawley rat at 1 mg/kg, iv or 10 mg/kg, po. Format: ADME, organism-based. The following applies: in vivo. Summed up: as §1
The test system of data set [9] is Mus musculus. Briefly: Effect on mean corpuscular hemoglobin concentration in SAD1 mouse model at 20 mg/kg, po bid after 7 days. Format: functional. A digest of the protocol:
as §2

For data set [10], the system named is Mus musculus. As to the kind of experiment: Effect on hematocrit levels in SAD1 mouse model at 20 mg/kg, po bid after 14 days. Format: functional. Summed up:
as §2

Data set [11] is described as follows: Cmax in Sprague-Dawley rat at 1 mg/kg, iv or 10 mg/kg, po. The following applies: in vivo. Format: ADME, organism-based. Summed up:
as §1

For data set [12], the system named is Mus musculus. Briefly: Effect on hematocrit levels in SAD1 mouse model at 10 mg/kg, po bid after 21 days. Format: functional. Summed up: as §2
The test system of data set [13] is Mus musculus. As to the kind of experiment: Effect on hematocrit levels in SAD1 mouse model at 10 mg/kg, po bid after 11 days. It counts as functional. Summed up: as §2
For data set [14], the system named is Mus musculus. Briefly: Effect on mean corpuscular hemoglobin concentration in SAD1 mouse model at 10 mg/kg, po bid after 11 days. Format: functional. A digest of the protocol:
as §2

The nature of data set [15]: Bioavailability in Sprague-Dawley rat at 1 mg/kg, iv or 10 mg/kg, po. Format: ADME, organism-based. The following applies: in vivo. A digest of the protocol:
as §1

For data set [16], the system named is Mus musculus. As to the kind of experiment: Effect on mean corpuscular hemoglobin concentration in SAD1 mouse model at 10 mg/kg, po bid after 21 days. Format: functional. A digest of the protocol:
as §2

In data set [17] the test system is Mus musculus. As to the kind of experiment: Effect on gardos channel activity in SAD1 mouse model at 10 mg/kg, po bid after 21 days. Format: functional.
Data set [18] has as its system Mus musculus. As to the kind of experiment: Effect on gardos channel activity in SAD1 mouse model at 10 mg/kg, po bid after 11 days. Format: functional.
Data set [19] concerns the target T1, Intermediate conductance calcium-activated potassium channel protein 4. Briefly: Inhibition of Gardos channel in human RBC assessed as […] at 10 uM.
The next data set deals with hERG (KCNH2) (Homo sapiens, UniProt Q12809). Briefly: Inhibition of human ERG at 10 uM.
Sequence of hERG (KCNH2) (Q12809 whole entry): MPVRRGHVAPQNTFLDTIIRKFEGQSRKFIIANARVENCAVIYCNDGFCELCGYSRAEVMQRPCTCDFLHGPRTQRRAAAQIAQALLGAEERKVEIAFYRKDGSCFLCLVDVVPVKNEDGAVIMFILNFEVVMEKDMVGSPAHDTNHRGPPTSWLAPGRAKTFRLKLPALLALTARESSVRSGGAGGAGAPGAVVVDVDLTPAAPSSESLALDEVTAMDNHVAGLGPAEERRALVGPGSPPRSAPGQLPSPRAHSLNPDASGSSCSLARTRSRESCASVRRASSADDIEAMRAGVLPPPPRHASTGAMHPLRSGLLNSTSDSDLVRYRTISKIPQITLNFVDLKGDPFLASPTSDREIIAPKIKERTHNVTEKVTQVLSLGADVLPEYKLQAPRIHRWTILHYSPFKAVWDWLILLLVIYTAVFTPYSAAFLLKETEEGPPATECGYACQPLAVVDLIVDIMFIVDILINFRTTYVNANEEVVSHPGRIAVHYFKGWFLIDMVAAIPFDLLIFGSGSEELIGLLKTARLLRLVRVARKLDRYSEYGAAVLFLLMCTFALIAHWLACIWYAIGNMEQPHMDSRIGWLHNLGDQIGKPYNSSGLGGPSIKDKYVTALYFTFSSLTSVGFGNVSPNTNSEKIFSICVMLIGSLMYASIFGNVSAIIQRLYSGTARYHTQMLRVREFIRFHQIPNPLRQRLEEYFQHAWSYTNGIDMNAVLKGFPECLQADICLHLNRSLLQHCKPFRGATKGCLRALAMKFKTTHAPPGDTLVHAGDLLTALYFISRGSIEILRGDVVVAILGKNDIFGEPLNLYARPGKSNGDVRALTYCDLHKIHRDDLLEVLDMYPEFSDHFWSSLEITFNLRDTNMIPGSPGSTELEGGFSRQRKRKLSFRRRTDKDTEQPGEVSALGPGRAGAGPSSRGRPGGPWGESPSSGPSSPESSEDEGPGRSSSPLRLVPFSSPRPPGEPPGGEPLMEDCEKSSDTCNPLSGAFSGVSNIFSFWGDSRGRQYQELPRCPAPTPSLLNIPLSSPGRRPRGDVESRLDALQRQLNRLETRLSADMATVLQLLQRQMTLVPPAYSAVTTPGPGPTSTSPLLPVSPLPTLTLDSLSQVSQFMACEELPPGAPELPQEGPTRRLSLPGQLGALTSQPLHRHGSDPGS

Sequence of CYP3A4 (P08684 whole entry): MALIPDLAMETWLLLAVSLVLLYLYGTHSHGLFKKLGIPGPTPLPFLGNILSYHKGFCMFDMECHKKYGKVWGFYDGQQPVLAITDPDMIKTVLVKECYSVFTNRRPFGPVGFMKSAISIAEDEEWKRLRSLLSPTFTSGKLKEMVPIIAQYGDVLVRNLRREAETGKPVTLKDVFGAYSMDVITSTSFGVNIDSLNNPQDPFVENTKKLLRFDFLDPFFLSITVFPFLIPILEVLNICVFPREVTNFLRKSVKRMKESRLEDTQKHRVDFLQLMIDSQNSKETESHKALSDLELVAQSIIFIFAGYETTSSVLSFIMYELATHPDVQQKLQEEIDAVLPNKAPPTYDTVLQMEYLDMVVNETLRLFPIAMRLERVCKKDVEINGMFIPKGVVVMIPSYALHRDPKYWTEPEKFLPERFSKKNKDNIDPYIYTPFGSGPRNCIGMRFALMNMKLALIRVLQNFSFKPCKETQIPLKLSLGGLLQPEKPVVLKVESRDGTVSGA

For `NC(=O)C(c1ccccc1)(c1ccccc1)c1ccc(F)cc1`, in the data set on Liver, the Compound remaining was determined as 58%. In addition, in [1], the IC50 came to 40 nM. In data set [2], this compound gave a thermodynamic solubility of 2.9 µM (≈ 0.886 µg/mL).
The matching figures for `NC(=O)C(c1ccc(F)cc1)(c1ccc(F)cc1)c1cccc(F)c1`: 19%, 17 nM and 4.1 µM (≈ 1.4 µg/mL).
`NC(=O)C(c1ccccc1)(c1cccc(F)c1)c1cccc(F)c1` gave a Compound remaining in the data set on Liver of 43%. This compound also gave a thermodynamic solubility in data set [2] of 1.2 µM (≈ 0.388 µg/mL).
Turning to `CCNC(=O)C(c1ccccc1)(c1ccccc1)c1ccccc1`, in data set [1], the IC50 stood at 1750 nM.
In the data set with Liver, `NC(=O)C(c1ccccc1)(c1ccccc1F)c1ccccc1F` gave a Compound remaining of 48%. In [1], the 50% inhibitory concentration (IC50) was found to be 30 nM. Moreover, the solubility (thermodynamic) in data set [2] was > 31 µM.
`NC(=O)C(c1ccccc1)(c1ccccc1)c1ccccc1F`: the Compound remaining in the data set with Liver is 61%. In data set [2], this compound returned a solubility (thermodynamic) of 10.6 µM (≈ 3.24 µg/mL).
For the compound `COC(=O)C(c1ccccc1)(c1ccccc1)c1ccccc1`, the IC50 in data set [1] amounted to 330 nM.
`NC(=O)C(c1ccc(F)cc1)(c1cccc(F)c1)c1cccc(F)c1`: the IC50 in [1] was found to be 15 nM.
In turn, `NC(=O)C(c1ccccc1)(c1ccc(F)cc1)c1ccccc1F` (stereo unspecified) showed a half-life in data set [3] of 2.5 h. In the data set with Liver, this compound had a Compound remaining of 40%. The Activity stood at 4 mmol in the data set with Mus musculus [4]; 27 g/dL with Mus musculus [5]; 44.5% in the data set with Mus musculus [6]; 2 mmol in the data set with Mus musculus [7]; 34 g/dL with Mus musculus [9]; 47% with Mus musculus [10]. Further, the inhibition at 10 µM at CYP3A4 was < 20%. In data set [1], the half-maximal inhibitory concentration (IC50) was found to be 9 nM. Further, the Tmax in data set [8] stood at 2 h. The compound further returned a thermodynamic solubility in data set [2] of 5.8 µM (≈ 1.88 µg/mL). Further, the concentration in [11] peaked (Cmax) at 250 ng/mL.
For the compound `c1ccc(C(C2=NCCO2)(c2ccccc2)c2ccccc2)cc1`, the IC50 in data set [1] was 4300 nM.
For `NC(=O)C(c1ccc(F)cc1)(c1ccc(F)cc1)c1ccc(F)cc1`, in the data set with Liver, the Compound remaining is 25%. The IC50 in [1] is 14 nM. In data set [2], this compound registered a thermodynamic solubility of 2.6 µM (≈ 0.887 µg/mL).
On to `NC(=O)C(c1ccccc1)(c1ccccc1)c1ccc(F)cc1F`, for which the Compound remaining with Liver amounted to 44%. In [2], this compound displayed a thermodynamic solubility of 1.8 µM (≈ 0.582 µg/mL).
Regarding `CN(C)C(=O)C(c1ccccc1)(c1ccccc1)c1ccccc1`, the IC50 in data set [1] was determined as 3150 nM.
`NC(=O)C(c1ccccc1)(c1ccc(F)cc1)c1ccc(F)cc1` [SENICAPOC] had a half-life in data set [3] of 1 h. Besides, the Compound remaining with Liver is 51%. For the same compound, the Activity in the data set with Mus musculus [12] is 49.9%; in the data set with Mus musculus [13], 50.9%; with Mus musculus [14] it was 29.5 g/dL; with Mus musculus [16], 30.3 g/dL; in the data set with Mus musculus [17] it was 1.5 mmol; in the data set with Mus musculus [18] it was 3 mmol. Moreover, the inhibition at 10 µM against CYP3A4 is < 20%. This compound also returned a bioavailability in data set [15] of 51%. The time of peak concentration (Tmax) in data set [8] turned out to be 4 h. The solubility (thermodynamic) in [2] came out at 3.8 µM (≈ 1.23 µg/mL). Moreover, the peak level in data set [11] (Cmax) was 400 ng/mL.
In the case of `NC(=O)C(c1ccc(F)cc1)(c1ccccc1F)c1ccccc1F`, the Compound remaining in the data set with Liver worked out at 46%. Also, the IC50 in data set [1] turned out to be 15 nM. Besides, the solubility (thermodynamic) in data set [2] is 6.8 µM (≈ 2.32 µg/mL).
The matching figures for `NC(=O)C(c1ccc(F)cc1)(c1ccc(F)cc1)c1ccccc1F`: 62%, 10 nM and 8.3 µM (≈ 2.83 µg/mL).
On to `O=C1Nc2ccccc2C1(c1ccccc1)c1ccccc1`, for which the inhibition in [19] is < 20%.
With `NC(=O)C(c1ccccc1)(c1ccccc1)c1ccc(F)c(F)c1`, the Compound remaining in the data set on Liver is given as 63%. In addition, in data set [1], the IC50 turned out to be 14 nM. In data set [2], this compound registered a solubility (thermodynamic) of 4.3 µM (≈ 1.39 µg/mL).
For `NC(=O)C(c1cccc(F)c1)(c1cccc(F)c1)c1cccc(F)c1`, in the data set with Liver, the Compound remaining amounted to 36%. Further, the concentration for half-maximal inhibition (IC50) in data set [1] came out at 13 nM. Moreover, the solubility (thermodynamic) in data set [2] turned out to be 3.4 µM (≈ 1.16 µg/mL).
Consider `CNC(=O)C(c1ccccc1)(c1ccccc1)c1ccccc1`, for which the inhibition at 10 µM at hERG (KCNH2) and against CYP3A4 was < 20% throughout. Further, the concentration for half-maximal inhibition (IC50) in data set [1] is 550 nM.
For the compound `O=C(O)C(c1ccccc1)(c1ccccc1)c1ccccc1`, in [1], the IC50 was > 10000 nM.

Source of the values: ChEMBL document CHEMBL1141563, “Novel inhibitors of the Gardos channel for the treatment of sickle cell disease” (J Med Chem, 2008).
